16 molecules from ChEMBL document CHEMBL2177030 can be followed below.

Assay [1] has as its target T1, Gastric triacylglycerol lipase (Canis lupus familiaris) (UniProt P80035).
T1 sequence (whole entry): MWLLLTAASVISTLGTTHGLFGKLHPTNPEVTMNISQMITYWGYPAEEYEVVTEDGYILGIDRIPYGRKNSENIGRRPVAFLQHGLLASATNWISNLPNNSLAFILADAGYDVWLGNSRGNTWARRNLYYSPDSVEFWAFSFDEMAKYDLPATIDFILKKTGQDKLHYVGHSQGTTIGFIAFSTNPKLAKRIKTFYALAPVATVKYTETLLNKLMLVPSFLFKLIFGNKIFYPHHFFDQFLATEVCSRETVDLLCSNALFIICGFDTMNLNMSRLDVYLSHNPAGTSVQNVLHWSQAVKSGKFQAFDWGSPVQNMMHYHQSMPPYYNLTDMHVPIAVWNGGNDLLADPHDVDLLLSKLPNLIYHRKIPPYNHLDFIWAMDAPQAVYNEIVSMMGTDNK
As to the kind of experiment: Inhibition of dog recombinant gastric lipase expressed in transgenic maize at 200 molar excess compound concentration pre-incubated for 2 hrs with enzyme before substrate addition by pH-stat technique. The settings on record: Stomach. The format is single protein.

Assay [2] addresses T2, Pancreatic lipase-related protein 2 (Cavia porcellus) (UniProt P81139).
T2 sequence (whole entry): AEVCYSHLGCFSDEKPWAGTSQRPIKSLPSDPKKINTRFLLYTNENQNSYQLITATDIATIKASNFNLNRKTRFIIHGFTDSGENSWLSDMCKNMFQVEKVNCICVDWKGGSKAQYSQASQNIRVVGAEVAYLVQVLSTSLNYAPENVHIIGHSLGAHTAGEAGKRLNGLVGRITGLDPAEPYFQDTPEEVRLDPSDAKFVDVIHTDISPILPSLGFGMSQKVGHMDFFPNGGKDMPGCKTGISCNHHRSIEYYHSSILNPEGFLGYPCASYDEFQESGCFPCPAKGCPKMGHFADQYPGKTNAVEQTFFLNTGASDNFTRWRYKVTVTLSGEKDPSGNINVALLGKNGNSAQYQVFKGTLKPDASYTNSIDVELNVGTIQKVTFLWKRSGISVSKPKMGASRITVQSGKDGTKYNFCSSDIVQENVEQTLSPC
Nature of the assay: Inhibition of guinea pig recombinant PLRP2 expressed in Aspergillus oryzae at 200 molar excess compound concentration pre-incubated for 2 hrs with enzyme before substrate addition by pH-stat technique.

Assay [3] addresses T3, Pancreatic triacylglycerol lipase (Homo sapiens) (UniProt P16233).
T3 sequence (whole entry): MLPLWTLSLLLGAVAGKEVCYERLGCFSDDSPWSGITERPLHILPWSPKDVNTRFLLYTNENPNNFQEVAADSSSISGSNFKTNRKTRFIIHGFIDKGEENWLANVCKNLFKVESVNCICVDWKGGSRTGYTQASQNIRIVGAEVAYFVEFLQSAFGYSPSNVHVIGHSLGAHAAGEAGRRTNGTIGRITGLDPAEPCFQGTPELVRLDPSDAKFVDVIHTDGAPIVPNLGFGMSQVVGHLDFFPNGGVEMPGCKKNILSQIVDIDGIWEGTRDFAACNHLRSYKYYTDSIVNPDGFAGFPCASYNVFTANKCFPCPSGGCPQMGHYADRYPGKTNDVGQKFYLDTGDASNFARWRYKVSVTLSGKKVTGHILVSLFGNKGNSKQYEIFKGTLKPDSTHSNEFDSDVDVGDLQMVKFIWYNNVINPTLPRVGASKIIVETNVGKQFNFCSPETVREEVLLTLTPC
As to the kind of experiment: Inhibition of human recombinant pancreatic lipase expressed in Pichia pastoris at 200 molar excess compound concentration pre-incubated for 2 hrs with enzyme before substrate addition by pH-stat technique.

The test system of assay [4] is Mycobacterium tuberculosis. As to the kind of experiment: Inhibition of Mycobacterium tuberculosis LipY pre-incubated for 30 mins with enzyme before substrate addition by pH-stat technique. An outline of the steps: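 Without NaTDC, LipY was incubated 30 min at 25 °C with inhibitor at xI 2–100. Residual activity was determined by pH-stat at 37 °C on TC4 in 2.5 mM Tris-HCl pH 7.5, 300 mM NaCl, 3 mM NaTDC. xI50 was taken from activity versus molar excess. Isopropanol-only controls were run. At least duplicate.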

The target in assay [5] is Monoacylglycerol lipase (Mycobacterium tuberculosis H37Rv) (UniProt O07427). As to the kind of experiment: Inhibition of Mycobacterium tuberculosis Rv0183 pre-incubated for 30 mins with enzyme before substrate addition by pH-stat technique. In a few lines:
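Rv0183 was preincubated 30 min at 25 °C without NaTDC at inhibitor molar excess 2, 4, 20, 40 or 100. Residual monoglyceride lipase activity was measured by pH-stat at 37 °C with MC18 emulsion, pH 8.0, 3 mM NaTDC. xI50 was read from the residual-activity curve. Solvent controls were run. At least duplicate.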

Assay [6] has as its target T4, Cutinase 1 (Fusarium vanettenii) (UniProt P00590).
T4 sequence (whole entry): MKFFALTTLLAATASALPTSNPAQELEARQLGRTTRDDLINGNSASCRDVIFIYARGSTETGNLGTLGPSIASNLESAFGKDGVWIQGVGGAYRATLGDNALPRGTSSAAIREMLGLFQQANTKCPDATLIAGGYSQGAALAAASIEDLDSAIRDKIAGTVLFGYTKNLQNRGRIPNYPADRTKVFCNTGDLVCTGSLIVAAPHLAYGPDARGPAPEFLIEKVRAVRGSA
Nature of the assay: Inhibition of Fusarium solani pisi cutinase pre-incubated for 30 mins with enzyme before substrate addition by pH-stat technique. An outline of the steps: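 Cutinase was preincubated for 30 min at 25 °C in 2 mM NaTDC, substrate absent, at inhibitor molar excess xI 2, 4, 20, 40 or 100. Residual activity was measured by pH-stat at 37 °C on TC4 emulsion at pH 8.0 with 0.25 mM NaTDC. xI50 is the molar excess giving 50% activity. Isopropanol controls were run. At least duplicate.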

Assay [7] has as its system Mycobacterium tuberculosis. Nature of the assay: Inhibition of Mycobacterium tuberculosis LipY at 40 molar excess compound concentration pre-incubated for 30 mins with enzyme before substrate addition by pH-stat technique.
Assay [8] deals with Mycobacterium tuberculosis. As to the kind of experiment: Inhibition of Mycobacterium tuberculosis LipY assessed as covalent bond formation with enzyme serine residue by measuring change in molecular weight of enzyme-compound complexes at 40 molar excess compound concentration pre-incubated for 30 mins with enzyme before substrate addition by MALDI-TOF mass spectrometry method. An outline of the steps:
(§1)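 Each enzyme was preincubated with the inhibitor for 30 min at 25 °C at xI 40, with the inhibitor taken from a 5 mg/mL isopropanol stock. Intact masses of native and inhibited protein were measured by MALDI-TOF. For tryptic mapping, 5–50 pmol protein was reduced with DTT, alkylated with iodoacetamide and digested overnight at 37 °C.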

Assay [9] deals with Mycobacterium tuberculosis. Nature of the assay: Inhibition of Mycobacterium tuberculosis LipY assessed as half inactivation time pre-incubated with enzyme before substrate addition by pH-stat technique. An outline of the steps: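 LipY was incubated with inhibitor at xI 4 at 25 °C without NaTDC for up to 1 h. At time points, residual activity was titrated by pH-stat at 37 °C on TC4 emulsion in 2.5 mM Tris-HCl pH 7.5, 300 mM NaCl, 3 mM NaTDC. Half-inactivation time came from the curve. Runs were done at least in duplicate.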

Assay [10] has as its target T4, Cutinase 1 (Fusarium vanettenii). Nature of the assay: Inhibition of Fusarium solani pisi cutinase assessed as covalent bond formation with enzyme serine residue by measuring change in molecular weight of enzyme-compound complexes at 40 molar excess compound concentration pre-incubated for 30 mins with enzyme before substrate addition by MALDI-TOF mass spectrometry method. An outline of the steps:
as §1

Activity calls are given as the source filed them. The calls are words filed in the database; no cut-off is given here. Some results are limits rather than exact numbers.

Monoacylglycerol lipase (Mycobacterium tuberculosis H37Rv), sequence (O07427 whole entry): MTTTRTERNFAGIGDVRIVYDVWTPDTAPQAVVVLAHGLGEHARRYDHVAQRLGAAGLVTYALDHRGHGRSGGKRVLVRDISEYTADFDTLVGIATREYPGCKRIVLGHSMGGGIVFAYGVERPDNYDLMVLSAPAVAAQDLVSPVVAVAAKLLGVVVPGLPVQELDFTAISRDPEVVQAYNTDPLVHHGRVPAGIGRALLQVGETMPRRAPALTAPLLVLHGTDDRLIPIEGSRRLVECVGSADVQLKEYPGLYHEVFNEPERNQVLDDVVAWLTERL

As for `CCCCCCCCCCCC[C@@H]1CC[P@@](=O)(OC)OC(C)=C1C(=O)OC` (racemic), the inhibition result in [1], in assay [2] and in assay [3] was “inactive” throughout. The XI50 was found to be 3.46 molar excess in assay [4], 5.23 molar excess in assay [5] and 2 molar excess in assay [6].

Consider `CCCCCCCCCC[C@@H]1CC[P@](=O)(OC)OC(C)=C1C(=O)OC` (racemic), for which the inhibition entry in assay [1], in assay [2] and in [3] was “inactive” in each case. The XI50 is 25.8 molar excess in [4], 3.57 molar excess in assay [5] and 14.6 molar excess in [6].

With `CCCCCC1CCP(=O)(OC)OC(C)=C1C(=O)OC` (racemic), the inhibition in assay [7] was 14%.

Take `CCCCCCCCCCCCCCCCCCOP1(=O)CCCC(C(=O)OC)=C(C)O1` (configuration not stated): the inhibition result in assay [1], in assay [2] and in assay [3] was “inactive” throughout. The XI50 in assay [4] came out at 0.59 molar excess; in assay [6], 0.95 molar excess. Further, the XI50 entry in assay [5] was “inactive”.

As to `CCCCC[C@@H]1CC[P@@](=O)(OC)OC(C)=C1C(=O)OC` (racemic), the inhibition entry in assay [1], in assay [2] and in assay [3] was “inactive” in each case. Also, the XI50 was more than 100 molar excess in assay [4], 2.7 molar excess in assay [5] and 1.42 molar excess in assay [6].

Consider `COP1(=O)CCCC(CO)=C(C)O1` (racemic), for which the inhibition entry in assay [1], in [2] and in assay [3] was “inactive” throughout. Besides, the XI50 entry in assay [4] and in assay [5] was “inactive” throughout. This molecule also gave an XI50 in assay [6] of more than 100 molar excess.

With `CCCCCCCCCCCC[C@@H]1CC[P@](=O)(OC)OC(C)=C1C(=O)OC` (racemic), the inhibition result in assay [1], in assay [2] and in [3] was “inactive” in each case. The XI50 was 6.14 molar excess in assay [4], 2.44 molar excess in assay [5] and 3.63 molar excess in assay [6].

As for `CCCCC[C@@H]1CC[P@](=O)(OC)OC(C)=C1C(=O)OC` (racemic), the inhibition result in assay [1], in [2] and in assay [3] was “inactive” throughout. The values for the XI50 in assay [4], in assay [5] and in assay [6] were more than 100 molar excess, 3.79 molar excess and 26.2 molar excess, respectively.

Consider `CO[P@@]1(=O)CC[C@@H]2COC(=O)C2=C(C)O1` (racemic), for which the inhibition result in assay [1], in assay [2] and in assay [3] was “inactive” throughout. The same molecule had an inhibition in assay [7] of 14%. Moreover, the XI50 was more than 100 molar excess in assay [4], 41.6 molar excess in [5] and 4.49 molar excess in [6].

Consider `CCCCCCCCCCCCCCCCOP1(=O)CCCC(C(=O)OC)=C(C)O1` (configuration not stated), for which the Activity in assay [8] stood at 444 Da. The inhibition entry in assay [1], in assay [2] and in [3] was “inactive” in each case. Further, the T1/2 in assay [9] came to 9.6 s. Besides, the XI50 in assay [4] is 0.83 molar excess; in assay [6], 0.56 molar excess. Further, the XI50 result in [5] is “inactive”.

Turning to `CCCCCCCCCCCCCCCCCC[C@@H]1CC[P@@](=O)(OC)OC(C)=C1C(=O)OC` (racemic), the inhibition entry in assay [1], in [2] and in assay [3] was “inactive” throughout. The XI50 in [4] was determined as 0.77 molar excess; in [5], 3.15 molar excess; in [6] it was 1.18 molar excess.

With `CCCCCCCCCCCCCCCC[C@@H]1CC[P@](=O)(OC)OC(C)=C1C(=O)OC` (racemic), the inhibition result in assay [1], in [2] and in assay [3] was “inactive” in each case. Moreover, the XI50 was 3.47 molar excess in assay [4], more than 100 molar excess in assay [5] and 4.43 molar excess in assay [6].

Turning to `CCCCCCCCCCCCCCCC[C@@H]1CC[P@@](=O)(OC)OC(C)=C1C(=O)OC` (racemic), the inhibition result in assay [1], in [2] and in [3] was “inactive” in each case. For the same molecule, the XI50 in assay [4] was found to be 0.6 molar excess; in assay [5], 1.32 molar excess; in assay [6], 2.54 molar excess.

With `CCCCCCCCCCCCCCCCCC[C@@H]1CC[P@](=O)(OC)OC(C)=C1C(=O)OC` (racemic), the inhibition result in [1], in assay [2] and in [3] was “inactive” each time. In addition, the XI50 in assay [4] was 7.47 molar excess; in [5], more than 100 molar excess; in [6], 7.26 molar excess.

Consider `CO[P@]1(=O)CC[C@@H]2COC(=O)C2=C(C)O1` (racemic), for which the inhibition result in [1], in assay [2] and in assay [3] was “inactive” each time. The molecule further gave an inhibition in assay [7] of 14%. Moreover, the XI50 is more than 100 molar excess in assay [4], 43.2 molar excess in assay [5] and 8.77 molar excess in assay [6].

`COC(=O)C1=C(C)OP(=O)(OC)CCC1` (racemic): the Activity in assay [10] was 233 Da. For the same molecule, the inhibition entry in [1], in [2] and in [3] was “inactive” each time. Besides, the inhibition in assay [7] was 14%. For the same molecule, the XI50 in assay [4] is more than 100 molar excess; in [5], 30.5 molar excess; in assay [6], 1.39 molar excess.
